Source: PubChem BioAssay (Johns Hopkins Ion Channel Center)
KCNK3 block: human KCNK3 channel inhibitors, primary screen, CHO cells, FluxOR thallium flux, B-score; B-score at 10 µM; 0.84% of 340,000 active; Potassium channel subfamily K member 3 (Homo sapiens), O14649; FluxOR fluorescence; hits give low values; AID 602410, 2012;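 active = B-score under library mean minus 4 SD, starting fluorescence ratio at most library mean plus 5 SD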;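 note: more negative B-score means stronger inhibition of thallium flux through KCNK3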
KCNQ1 act: potentiators or activators of KCNQ1 channel, primary screen, cell-based, thallium flux, high-throughput; Potassium voltage-gated channel subfamily KQT member 1 (Homo sapiens), P51787; CHO-K1 KCNQ1, thallium flux FluxOR fluorescence; hits give high values; B-score at 10 µM; 0.35% of 310,000 active; AID 2648, 2010;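 active = fluorescence ratio B-score, a plate-corrected score, at least three library SD, with initial intensity B-score within 5 SD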
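Doses: Single concentration per compound, DMSO matched to controls | Test system: KCNQ1-transfected CHO-K1 cells | Timing: 90 min dye loading and 20 min compound exposure, both at room temperature | Measured by: Kinetic FluxOR thallium fluorescence, 10-s 1-Hz baseline, 110-s post-stimulus read | Medium: Assay buffer with matched DMSO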
KCNQ1 inh: inhibitors of human KCNQ1 channel, primary screen, cell-based, thallium flux, high-throughput. Potassium voltage-gated channel subfamily KQT member 1 (Homo sapiens), P51787. CHO-K1 KCNQ1, FluxOR thallium flux fluorescence; hits give high values. B-score at 10 µM. 1.3% of 310,000 active. AID 2642, 2010;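 active = compounds whose thallium flux B-score, printed positive for inhibition, exceeds three library SD while starting fluorescence stays within three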;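 note: channel opened by potassium depolarization with thallium stimulus after 20 min compound exposure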
Kir21 inh: inhibitors of mouse Kir2.1 inward-rectifier potassium channel | AID 1672, 2009 | B-score at 10 µM | HEK293-Kir2.1, FluxOR thallium flux fluorescence; hits give low values | 0.85% of 310,000 active | Inward rectifier potassium channel 2 (Mus musculus), P35561;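 active = fluorescence ratio B-score at or below minus 3 SD of library scores, with starting-brightness B-score within 2 SD, cut at about -4.2 in these data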;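 note: channel flux triggered by added potassium and thallium sulfate stimulus; B-score of peak minus minimum fluorescence over baseline after thallium stimulus; more negative B-score means stronger Kir2.1 block with less thallium influx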
KCNK9 inh-1: KCNK9 potassium channel inhibitors, primary screen, HEK293 cells, thallium flux | Potassium channel subfamily K member 9 (Homo sapiens), Q9NPC2 | FluxOR thallium flux fluorescence; hits give low values | B-score at 10 µM | 1.2% of 310,000 active | AID 488922, 2010;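 active = ratio B-score over 3 SD below the library mean, with starting fluorescence within 5 SD of its mean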;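 note: negative B-score means less thallium flux so channel inhibition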
Target sequence (Q9NPC2 whole entry, looked up): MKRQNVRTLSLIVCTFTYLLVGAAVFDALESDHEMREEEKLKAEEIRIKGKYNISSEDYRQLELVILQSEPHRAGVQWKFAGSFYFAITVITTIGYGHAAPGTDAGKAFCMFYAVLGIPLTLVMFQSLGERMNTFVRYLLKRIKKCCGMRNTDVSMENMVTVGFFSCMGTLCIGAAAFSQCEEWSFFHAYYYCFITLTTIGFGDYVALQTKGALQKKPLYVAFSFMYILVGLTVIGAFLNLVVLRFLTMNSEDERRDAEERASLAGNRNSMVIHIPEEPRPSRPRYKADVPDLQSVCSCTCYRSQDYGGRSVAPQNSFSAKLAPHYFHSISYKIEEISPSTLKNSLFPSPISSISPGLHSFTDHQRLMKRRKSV
hERG rescue: hERG rescue from dofetilide block, primary screen, cell-based, CHO-hERG, FluxOR thallium flux, dofetilide IC70; dofetilide IC70 present; activation (rescue from dofetilide block), less the hit threshold, % at 10 µM; 0.51% of 310,000 active;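 active = activation above the mean of controls blocked by dofetilide plus 5 SD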;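 note: thallium influx through hERG after potassium depolarization seen as dye fluorescence rise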
hERG inh: hERG channel inhibition, counter-screen for Kir2.1 inhibitor project, cell-based, thallium flux; shares compounds with Kir21 inh; hERG-expressing cells; inhibition, % at 10 µM; 20% of 320 active; AID 2236, 2010;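 note: host cells are CHO cells stably expressing hERG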
KCNK9 inh-2: KCNK9 channel inhibition, selectivity assay for Kir2.1 inhibitor project, cell-based | AID 2329, 2010 | shares compounds with Kir21 inh | 5% of 320 active | inhibition, % at 10 µM | KCNK9-expressing cells, ion flux inhibition
Kir21 ephys inh: mouse Kir2.1 channel blockers, Kir2.1 inhibitor project, cell-based, secondary, automated electrophysiology. inhibition, % at 25 µM. AID 463252, 2010. shares compounds with Kir21 inh. 71% of 320 active. Kir2.1 cells, automated patch-clamp current inhibition
The depositor's hits bear a star; i = inactive; x = no result shown. The list is not random: actives were taken first. Their share in the collection is about 3.7%. Unless noted, the rule behind the calls is not given here.

SMILES	KCNK3 block	KCNQ1 act	KCNQ1 inh	Kir21 inh	KCNK9 inh-1	hERG rescue	hERG inh	KCNK9 inh-2	Kir21 ephys inh
CC1(C)Cc2c(ccc3ccccc23)C(=O)N1	i	i	i	0.88	i	-14.6	x	x	x
CCOc1nc(C)cc(C)c1S(=O)(=O)c1cccc(Cl)c1	i	i	i	-8.22*	i	-3.3	i	i	35.8%*
Cc1ccc(Cl)cc1NC(=O)COC(=O)CCN1C(=O)C2CC=CCC2C1=O (stereo not given)	i	x	x	x	x	x	x	x	x
CN(C)Cc1c(O)ccc2oc(Cc3ccccc3)cc12	i	i	i	-5.93*	i	-8.1	i	i	61.9%*
CCOc1ccc(C(C)=O)cc1CSc1nnnn1-c1ccc(O)cc1	i	i	i	-8.42*	i	-12.1	i	i	24.5%*
CCCN(CCC)c1nc(N(CCC)CCC)[nH]c(=O)n1	i	i	i	1.08	i	-7.0	x	x	x
O=C(CCCOc1ccccc1)NNC(=O)c1ccncc1	i	x	x	x	x	x	x	x	x
c1ccc(CN(Cc2ccco2)C(c2ccncc2)c2nnnn2C2CCCC2)cc1 (stereo not given)	i	i	i	0.55	i	-4.5	x	x	x
CC1=CC(C)(C)N(C(=O)CSc2nnc(C)s2)c2ccc(C)cc21	i	i	i	-7.09*	i	-6.3	i	i	8.3%*
COc1ccc(NC(=O)c2sc3nc(N4CCOCC4)c4c(c3c2N)CC(C(C)C)OC4)c(OC)c1 (stereo not given)	i	i	i	0.54	i	-4.8	x	x	x
COc1ccc(Oc2nc(C)cc(C)c2S(C)(=O)=O)cc1	i	i	i	0.04	i	-9.6	x	x	x
Cc1ccc(CNCC(O)(c2ccccc2)c2ccccc2)cc1	i	i	i	-9.24*	i	-10.2	i	i	i
CC(C)CC(=O)NC(=S)Nc1ccc(S(=O)(=O)Nc2nccs2)cc1	i	i	i	0.13	i	-9.8	x	x	x
S=C1NC2=C(CCC/C2=C\c2ccccc2)C(c2ccccc2)N1 (stereo not given)	i	i	i	-0.23	i	-2.9	x	x	x
COc1ccc(C)cc1NS(=O)(=O)c1ccc(NS(=O)(=O)c2ccc(NC(C)=O)cc2)cc1	i	i	i	-0.31	i	-8.9	x	x	x
CN(C(=O)c1cccc(NC(=O)Cc2cccc(NC(=O)C3CCCN(C(=O)C4CCCCC4)C3)c2)c1)C1CC1 (stereo not given)	i	x	x	x	x	x	x	x	x
CCOc1ccc(Nc2nc(N)c3ccccc3n2)cc1	i	i	i	-9.87*	i	-9.5	i	i	69.7%*
O=C(c1cc(F)ccc1F)C1CCCN(Cc2cccn2-c2ccccn2)C1 (stereo not given)	i	i	i	-0.53	i	-16.9	x	x	x
Cc1ccc(C(=O)NNC(=S)NC(=O)c2ccccc2)cc1	i	8*	i	2.62	i	23.0*	i	i	i
CCOC(=O)c1sc(NC(=O)CSc2n[nH]c(-c3ccncc3)n2)c(C#N)c1C	i	i	i	-0.23	i	1.2	x	x	x
Fc1ccc(N2CCN(Cc3c[nH]c4ccccc34)CC2)cc1	x	i	i	-7.87*	i	-10.7	56.0%*	i	39.8%*
COc1ccc(CN(C)Cc2nc(Cc3cccc(F)c3)no2)c2cccnc12	i	i	i	-1.56	i	-26.8	x	x	x
CSc1nc(=O)n2cc(C)ccc2n1	i	i	i	0.95	i	-7.0	x	x	x
CC(=O)c1ccc(NC(=O)c2ccc(-n3cnnn3)cc2)cc1	i	x	x	x	x	x	x	x	x
CN(C)c1ccc(Nc2nc(N)c3ccccc3n2)cc1	i	i	i	-7.52*	i	-8.0	i	i	64.9%*
SMILES	KCNK3 block	KCNQ1 act	KCNQ1 inh	Kir21 inh	KCNK9 inh-1	hERG rescue	hERG inh	KCNK9 inh-2	Kir21 ephys inh
O=C(NC1=NCCS1)c1cccc(OC(F)F)c1	i	i	i	0.02	i	-0.6	x	x	x
CC(=O)OC1=C(C#N)Cn2ccc3cccc1c32	x	i	i	-6.72*	i	-4.9	i	i	i
CCc1cccc(N(CC(=O)NC2CCCCC2)C(=O)c2csnn2)c1	i	i	i	-0.12	i	-4.1	x	x	x
CCCCn1c(C)cc(C)c(S(=O)(=O)c2ccccc2C)c1=O	i	i	i	-1.11	i	-2.3	x	x	x
CC(OC(=O)c1cccc(-n2cnnn2)c1)C(=O)N(C)c1ccccc1 (stereo not given)	i	i	i	-0.2	i	-4.6	x	x	x
Cc1cc(C)c(C)c(S(=O)(=O)NCc2ccncc2)c1C	i	i	i	-0.58	i	-11.7	x	x	x
CN(CCc1ccccc1)C(=O)c1cccc(NC(=O)Cc2cccc(NC(=O)C3CCCN(C(=O)C4CCCC4)C3)c2)c1 (stereo not given)	i	x	x	x	x	x	x	x	x
COc1ccc(/C=C(/NC(=O)c2ccco2)C(=O)N2CCCCCC2)cc1OC	i	i	i	-1.91	i	-7.2	x	x	x
COC(=O)c1cc([N+](=O)[O-])c(-n2cncn2)c([N+](=O)[O-])c1	i	i	i	-7.7*	i	-16.0	i	i	i
CN(C)C(=O)c1ccccc1Sc1ccc(Cl)cc1Cl	i	i	i	-4.16	i	-12.1	x	x	x
CC(C)(C)OC(=O)C[C@@H]1C/C=C\C[C@H](CC(=O)NCCO)C(=O)NC[C@@H](c2ccccc2)OC1=O	i	x	x	x	x	x	x	x	x
CN(C)C(=O)c1ccccc1Sc1cc(Cl)ccc1Cl	i	i	i	-6.66*	i	-12.7	i	i	19.8%*
CN(C)CCN(Cc1ccccc1)C(=O)[C@H](Cc1ccccc1)N1C(=O)c2ccccc2C1=O	i	i	i	-6.05*	i	-7.5	i	i	i
Cc1cc(C)nc(SCCCNCc2ccc(Br)cc2)n1	i	i	i	-7.1*	i	-12.7	i	i	44.5%*
